This passage reports inhibition, Activity and IC50 results from ChEMBL document CHEMBL1914330 (Eur J Med Chem, 2011).

Activity calls are given as the source filed them. The calls are words filed in the database; no cut-off is given here.

The species entered for one data set is Bos taurus. Put plainly: Displacement of [3H]colchicine from bovine brain tubulin at 5 uM by DEAE-cellulose filter method. The method in brief:
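Inhibition of [³H]colchicine binding to bovine brain tubulin. Reaction mixtures held 1 µM tubulin, 5 µM [³H]colchicine and 5 µM test compound.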

The test system of data set [1] is HeLa. Kind of data set: Effect on Bax protein expression in human HeLa cells at 0.25 to 0.5 uM after 24 to 48 hrs by Western blot analysis. In kind it is functional, cell-based. The method in brief:
(§1)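 HeLa cells treated for 24 or 48 h were washed in cold PBS and lysed on ice for 30 min. Lysates were cleared at 15,000 × g, run on SDS-PAGE and blotted. Membranes were probed 2 h at room temperature with antibodies to the target protein, then peroxidase secondary and ECL. Blots were reprobed for β-actin as loading control.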

The subject of data set [2] is HeLa. Put plainly: Induction of apoptosis in human HeLa cells assessed as increase in hypodiploid DNA content at subG1-phase after 24 hrs by flow cytometric analysis relative to untreated control. In kind it is functional, cell-based. In a few lines:
(§2)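 HeLa cells treated for 24 h over 0.06–0.5 µM. Cells fixed in ice-cold 70% ethanol, lysed with buffer containing RNase A and 0.1% Triton X-100, and stained with PI. DNA content read by flow cytometry, including the sub-G1 fraction. Mean ± SEM of three independent experiments.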

Data set [3] has as its system HeLa. Kind of data set: Cell cycle arrest in human HeLa cells at G2/M phase after 24 hrs by propidium iodide staining-based flow cytometry. The format is functional. The method in brief: as §2
Data set [4] relates to HeLa. Put plainly: Induction of apoptosis in human HeLa cells assessed as accumulation of necrotic cells after 48 hrs by Annexin-V-FITC/propidium iodide staining-based flow cytometric analysis. In kind it is functional, cell-based. In a few lines:
(§3)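 HeLa cells treated for 24 or 48 h, then labelled with annexin-V-FITC and PI. Analysed by flow cytometry with excitation at 488 nm and emission at 525 nm (FITC) and 585 nm (PI). Quadrants scored as live, early apoptotic, late apoptotic or necrotic. Mean ± SEM of four independent experiments.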

Data set [5] has as its system HeLa. Put plainly: Induction of cell cycle arrest at G2/M phase in human HeLa cells assessed as disappearance of Cdc25C expression at 0.25 to 5 uM after 48 hrs by Western blot analysis. In kind it is functional, cell-based. In a few lines:
as §1

Another data set concerns Mus musculus. Kind of data set: Toxicity in nude BALB/c mouse xenografted with human HT-29 cells assessed as weight changes at 100 mg/kg, ip administered 3 times per week for 1 week. Further details: dose 100 mg/kg, route intraperitoneal. The format is organism-based. The conditions noted are these: in vivo, 168 h. The method in brief:
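HT-29 cells in log phase, suspended at 1 × 10⁷ cells/mL in serum-free RPMI 1640, 0.2 mL injected subcutaneously into the back of nude mice. At about 300 mm³, mice were randomised to vehicle or treatment groups (six per group). The compound was given in DMSO by i.p. injection at 0.01 mL/g body weight. Body weight was recorded on set days; mice were euthanised after 23 days.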

Another data set has as its system CCRF-CEM. Kind of data set: Antiproliferative activity against human CEM cells after 2 days by coulter counter analysis. In kind it is functional, cell-based. Conditions: 48 h. In a few lines: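 Cells suspended at 300,000–500,000 cells/mL and mixed 1:1 with diluted compound. Incubated at 37 °C for two days, then counted with a Coulter counter. IC50 is the concentration inhibiting proliferation by 50%, as mean ± SE from dose-response curves of at least three independent experiments.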

Data set [6] concerns HeLa. Put plainly: Induction of apoptosis in human HeLa cells assessed as accumulation of necrotic cells after 24 hrs by Annexin-V-FITC/propidium iodide staining-based flow cytometric analysis. In kind it is functional, cell-based. In a few lines: as §3
In data set [7] the test system is HeLa. Kind of data set: Induction of apoptosis in human HeLa cells assessed as PARP cleavage at 0.25 to 5 uM by Western blot analysis. In kind it is functional, cell-based. Conditions: TDE = time-dependent effect. In a few lines:
as §1

In data set [8] the test system is HeLa. Kind of data set: Induction of apoptosis in human HeLa cells assessed as loss of mitochondrial membrane potential after 24 to 48 hrs by JC1 staining-based flow cytometric analysis. In kind it is functional, cell-based. In a few lines: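 After 24 or 48 h treatment, HeLa cells were trypsinized and resuspended in HBSS with JC-1 (1 µM). Incubated 10 min at 37 °C, washed, and read by flow cytometry for red (590 nm) aggregate versus green (530 nm) monomer. Mean ± SEM of three experiments.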

The test system of data set [9] is HeLa. Kind of data set: Induction of cell cycle arrest at G2/M phase in human HeLa cells assessed as decrease in Cdc2 phosphorylation at Tyr15 at 0.25 to 5 uM after 24 hrs by Western blot analysis. In kind it is functional, cell-based. The method in brief: as §1
The subject of the next data set is HT-29. Put plainly: Antitumor activity against human HT-29 cells xenografted in BALB/c nude mouse assessed as reduction in tumor growth at 100 mg/kg, ip administered 3 times per week for 1 week. In kind it is functional. Further details: scale not given: the % may be the effect or the level left. Conditions: route intraperitoneal. The method in brief:
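HT-29 cells (1 × 10⁷/mL in serum-free RPMI 1640, 0.2 mL) were injected subcutaneously in the back of nude mice. At about 300 mm³ tumours, 18 mice were randomised to vehicle or drug groups. Drug in DMSO was given i.p. at 0.01 mL/g, 100 mg/kg, three times weekly for one week. Tumour volume = (L × W²)/2 by caliper; body weight also recorded; six mice per group.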

Data set [10] relates to HeLa. Put plainly: Induction of apoptosis in human HeLa cells assessed as accumulation of late apoptotic cells after 24 hrs by Annexin-V-FITC/propidium iodide staining-based flow cytometric analysis. In kind it is functional, cell-based. In a few lines: as §3
In data set [11] the test system is HeLa. Put plainly: Cell cycle arrest in human HeLa cells assessed as decrease in cell accumulation in G1 phase after 24 hrs by propidium iodide staining-based flow cytometry. In kind it is functional. In a few lines: as §2
In data set [12] the test system is HeLa. Kind of data set: Effect on Bcl2 protein expression in human HeLa cells at 0.25 to 0.5 uM after 24 hrs by Western blot analysis. The format is functional, cell-based. In a few lines: as §1
Another data set relates to LoVo. Put plainly: Antiproliferative activity against human LoVo cells after 72 hrs by MTT assay. In kind it is functional, cell-based. The method in brief: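 Cells seeded at 8 × 10³ per well in complete medium and exposed to a range of compound concentrations at 37 °C for 72 h. Viability read by MTT test. IC50 taken as the concentration inhibiting proliferation by 50%.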

`COc1cc(C(=O)c2sc(N3CCCC3)nc2N)cc(OC)c1OC` showed an inhibition in the data set filed under Bos taurus of 67%. The outcome with HeLa [1] and with HeLa [12] was inactive. In addition, the Activity result in the data set on HeLa [2] was “Dose-dependent effect”; in the data set with HeLa [3], “Dose-dependent effect”; with Mus musculus, “Non-toxic”; in the data set on HeLa [6] it was “Dose-dependent effect”; with HeLa [7], “tde”; in the data set with HeLa [8], “Dose-dependent effect”. Further, the Activity in the data set on HT-29 is 58%; in the data set with HeLa [10], “Dose-dependent effect”; in the data set on HeLa [11], “Dose-dependent effect”. For the same compound, the outcome with HeLa [4], with HeLa [5] and in the data set on HeLa [9] was Active. Also, the IC50 in the data set with CCRF-CEM came to 320 nM; with LoVo, 100 nM.
